Measurements pooled from the literature.
Compare with care: the assays were run in different laboratories.
gag-pol reverse transcriptase: Gag-Pol polyprotein, reverse transcriptase (gag-pol, Human immunodeficiency virus 1, UniProt P03366)
gyrA: DNA gyrase subunit A (gyrA, Escherichia coli K-12, UniProt P0AES4)
EP300: Histone acetyltransferase p300 (EP300, Homo sapiens, UniProt Q09472)
PRKACA: cAMP-dependent protein kinase catalytic subunit alpha (PRKACA, Homo sapiens, UniProt P17612)

Compound	target	test	setting	IC50
N#Cc1ccc(Nc2nc(N)cc(Oc3ccc(-c4ccccc4C#N)cc3F)n2)cc1	gag-pol reverse transcriptase	enzyme activity, inhibitor	–	100 nM
Cc1cc(C)cc(S(=O)(=O)c2c(C(=O)NCCCNS(=O)(=O)c3ccccc3)[nH]c3ccc(Cl)cc23)c1	gag-pol reverse transcriptase	enzyme activity, inhibitor, ELISA	–	84 nM
CC(=O)N[C@@H]1[C@@H](O)[C@H](O)[C@@H](CO)S[C@@H]1OP(=O)(O)OP(=O)(O)OC[C@H]1O[C@@H](n2ccc(=O)[nH]c2=O)[C@H](O)[C@@H]1O	UDP-N-acetylglucosamine--peptide N-acetylglucosaminyltransferase 110 kDa subunit (OGT, Homo sapiens, UniProt O15294)	enzyme activity, inhibitor	–	78800 nM
O=C1N=C(Nc2ccccc2)S/C1=C\c1ccccc1OCc1cn(Cc2ccc(Cl)cc2)nn1	Aldo-keto reductase family 1 member A1 (AKR1A1, Homo sapiens, UniProt P14550)	enzyme activity, inhibitor, absorbance	pH 6.2	54000 nM
NCc1ccccc1	Secernin-3 (Homo sapiens, UniProt Q0VDG4)	enzyme activity, inhibitor	lysate	> 300000 nM
NC(=O)c1ccc[n+]([C@@H]2O[C@H](COP(=O)([O-])OP(=O)(O)OC[C@H]3O[C@@H](n4cnc5c(N)ncnc54)[C@H](O)[C@@H]3O)[C@@H](O)[C@H]2O)c1	Protein mono-ADP-ribosyltransferase PARP12 (PARP12, Homo sapiens, UniProt Q9H0J9)	enzyme activity, inhibitor	–	73000 nM
CC(C)Oc1c(NC(=O)c2ccc(NC(=O)[C@H](CC(N)=O)NC(=O)c3ccc(NC(=O)c4ccc([N+](=O)[O-])c5cccnc45)cc3)cc2)ccc(C(=O)Nc2ccc(C(=O)O)cc2)c1O	gyrA	enzyme activity, inhibitor	–	300 nM
Cc1cc(C)cc(S(=O)(=O)c2c(C(=O)NCCNS(=O)(=O)c3ccc(-c4ccccc4)cc3)[nH]c3ccc(Cl)cc23)c1	gag-pol reverse transcriptase	enzyme activity, inhibitor, ELISA	–	180 nM
CC(C)Oc1c(NC(=O)c2ccc(NC(=O)[C@H](CC(N)=O)NC(=O)c3cccc(-c4cccc(C#N)c4)c3)cc2)ccc(C(=O)Nc2ccc(C(=O)O)cc2)c1O	gyrA	enzyme activity, inhibitor	–	> 50000 nM
CCCCCCCCCCCCCCCc1cccc(O)c1C(=O)O	EP300	enzyme activity, inhibitor, radiometric	–	> 200000 nM
Nc1ncnc2c1c(Cc1cccc3ccccc13)nn2CC1CCNCC1	Tyrosine-protein kinase ABL1 (ABL1, Homo sapiens, UniProt P00519)	enzyme activity, inhibitor	–	> 20000 nM
N#Cc1ccc(Nc2nc(N)cc(Oc3ccc(-c4ccc(C#N)cc4)c(C(F)(F)F)c3)n2)cc1	gag-pol reverse transcriptase	enzyme activity, inhibitor	–	90 nM
CC(C)Oc1c(NC(=O)c2ccc(NC(=O)[C@H](CC(N)=O)NC(=O)c3ccc(NC(=O)c4ccc(C#N)cn4)cc3)cc2)ccc(C(=O)Nc2ccc(C(=O)O)cc2)c1O	gyrA	enzyme activity, inhibitor	–	900 nM
N#Cc1ccc(Nc2nc(N)cc(Oc3ccc(-c4cccc(C#N)c4)cc3)n2)cc1	gag-pol reverse transcriptase	enzyme activity, inhibitor	–	700 nM
CC1(C)C(/C=C/C=C2/N(CCCc3ccccc3)c3ccc4ccccc4c3C2(C)C)=[N+](CCCc2ccccc2)c2ccc3ccccc3c21	Protein arginine N-methyltransferase 6 (PRMT6, Homo sapiens, UniProt Q96LA8)	enzyme activity, inhibitor, radiometric	–	750 nM
Cc1ccc(S(=O)(=O)NCCNC(=O)c2[nH]c3ccc(Cl)cc3c2S(=O)(=O)c2cc(C)cc(C)c2)cc1	gag-pol reverse transcriptase	enzyme activity, inhibitor, ELISA	–	75 nM
N#Cc1ccc(Nc2nc(N)cc(Oc3ccc(-c4ccc(F)cc4)cc3)n2)cc1	gag-pol reverse transcriptase	enzyme activity, inhibitor	–	200 nM
N#Cc1ccc(COc2cccc(C3CCN(Cc4nc5ccc(C(=O)O)cc5n4C[C@@H]4CCO4)CC3)n2)c(F)c1	Gastric inhibitory polypeptide receptor (GIPR, Homo sapiens, UniProt P48546)	cAMP, antagonist	–	> 10000 nM
COc1ccc2c(Oc3ccc4c(C(=O)Nc5ccccc5N)cccc4c3)ccnc2c1	PRKACA	enzyme activity, inhibitor	–	> 500 nM
CC/C(=N\NC(=O)C(C)Nc1ccccc1)c1ccc(O)c(C)c1O (centres unmarked)	PRKACA	enzyme activity, inhibitor	–	22.5 nM
CCn1ncc2c1-c1cnc(N)c(c1)O[C@H](C)c1cc(F)ccc1-c1nn(C)nc1C2	Protein-tyrosine kinase 2-beta (PTK2B, Homo sapiens, UniProt Q14289)	enzyme activity, inhibitor, radiometric	–	14 nM

Compound	target	test	setting	IC50
N#Cc1ccc(Nc2nc(N)cc(Oc3c(F)cc(-c4ccccc4C#N)cc3F)n2)cc1	gag-pol reverse transcriptase	enzyme activity, inhibitor	–	30 nM
COc1ccc(S(=O)(=O)ON=C2C=C(C)C(=O)C(C)=C2)cc1	EP300	enzyme activity, inhibitor, fluorescence	–	1980 nM
O=C(Nc1cccc2[nH]ccc12)c1ccc(F)cc1	Alpha-synuclein, monomer (SNCA, Homo sapiens, UniProt P37840)	amyloid aggregation, inhibitor, fluorescence	–	~11600 nM
COc1cc(C(=O)Nc2ccc(C(=O)N[C@@H](CC(N)=O)C(=O)Nc3ccc(C(=O)Nc4ccc(C(=O)Nc5ccc(C(=O)O)cc5)c(O)c4OC(C)C)cc3)cc2)ccc1C#N	gyrA	enzyme activity, inhibitor	–	1800 nM
COc1cc(C[C@H]2C(=O)OC[C@@H]2Cc2ccc(OC)c(OC)c2)ccc1O	cGMP-dependent 3',5'-cyclic phosphodiesterase (PDE2A, Homo sapiens, UniProt O00408)	enzyme activity, inhibitor	–	> 20000 nM
CC(C)Oc1c(NC(=O)c2ccc(NC(=O)[C@H](CC(N)=O)NC(=O)c3ccc(NC(=O)c4ccc(C#N)c(Cl)c4)cc3)cc2)ccc(C(=O)Nc2ccc(C(=O)O)cc2)c1O	gyrA	enzyme activity, inhibitor	–	100 nM
Cc1ccc(S(=O)(=O)NCCCNC(=O)c2[nH]c3ccc(Cl)cc3c2S(=O)(=O)c2cc(C)cc(C)c2)cc1	gag-pol reverse transcriptase	enzyme activity, inhibitor, ELISA	–	160 nM
N#Cc1ccc(Nc2nc(N)cc(Oc3ccc(-c4ccccc4)cc3)n2)cc1	gag-pol reverse transcriptase	enzyme activity, inhibitor	–	570 nM
CN1CCN(c2ccc(Nc3ncc4cc(C#N)c(=O)n(C5CCCC5)c4n3)cc2)CC1	Serine/threonine-protein kinase WNK2 (WNK2, Homo sapiens, UniProt Q9Y3S1)	enzyme activity, inhibitor	–	> 10000 nM
Cc1cc(C)cc(S(=O)(=O)c2c(C(=O)NCCNS(=O)(=O)c3cccs3)[nH]c3ccc(Cl)cc23)c1	gag-pol reverse transcriptase	enzyme activity, inhibitor, ELISA	–	140 nM
CC(C)Oc1c(NC(=O)c2ccc(NC(=O)[C@H](CC(N)=O)NC(=O)c3ccc(NC(=O)c4cc(C#N)cn4C)cc3)cc2)ccc(C(=O)Nc2ccc(C(=O)O)cc2)c1O	gyrA	enzyme activity, inhibitor	–	700 nM
Cc1ccc(C(=O)Nc2ccc(S(=O)(=O)O)c3cc(S(=O)(=O)O)cc(S(=O)(=O)O)c23)cc1NC(=O)c1cccc(NC(=O)Nc2cccc(C(=O)Nc3cc(C(=O)Nc4ccc(S(=O)(=O)O)c5cc(S(=O)(=O)O)cc(S(=O)(=O)O)c45)ccc3C)c2)c1	P2X purinoceptor 2 (P2RX2, Homo sapiens, UniProt Q9UBL9)	calcium signal, antagonist	–	22500 nM
N#Cc1ccc(Nc2nc(N)cc(Oc3ccc(-c4ccc(F)cc4)cc3F)n2)cc1	gag-pol reverse transcriptase	enzyme activity, inhibitor	–	60 nM
COc1ccc(S(=O)(=O)NCCCCCNC(=O)c2[nH]c3ccc(Cl)cc3c2S(=O)(=O)c2cc(C)cc(C)c2)cc1	gag-pol reverse transcriptase	enzyme activity, inhibitor, ELISA	–	160 nM
C/C(=C\c1ccc(C#N)cc1)C(=O)Nc1ccc(C(=O)N[C@@H](CC(N)=O)C(=O)Nc2ccc(C(=O)Nc3ccc(C(=O)Nc4ccc(C(=O)O)cc4)c(O)c3OC(C)C)cc2)cc1	gyrA	enzyme activity, inhibitor	–	200 nM
Cc1cc(C)cc(S(=O)(=O)c2c(C(=O)NCCCNS(=O)(=O)c3cccc(F)c3)[nH]c3ccc(Cl)cc23)c1	gag-pol reverse transcriptase	enzyme activity, inhibitor, ELISA	–	130 nM
CC(C)Oc1c(NC(=O)c2ccc(NC(=O)[C@H](CC(N)=O)NC(=O)c3ccc(NC(=O)c4cccc([N+](=O)[O-])c4)cc3)cc2)ccc(C(=O)Nc2ccc(C(=O)O)cc2)c1O	gyrA	enzyme activity, inhibitor	–	2200 nM
N#C/C(=C\c1cccn1S(=O)(=O)c1ccccc1)S(=O)(=O)c1ccccc1	Protein phosphatase methylesterase 1 (Homo sapiens, UniProt Q9Y570)	enzyme activity, inhibitor	–	> 20000 nM
N#Cc1ccc(Nc2nc(N)cc(Oc3ccc(-c4ccc(C#N)c(F)c4)cc3F)n2)cc1	gag-pol reverse transcriptase	enzyme activity, inhibitor	–	70 nM
Cc1cc(C)cc(S(=O)(=O)c2c(C(=O)NCCCNS(=O)(=O)c3ccc(Cl)cc3)[nH]c3ccc(Cl)cc23)c1	gag-pol reverse transcriptase	enzyme activity, inhibitor, ELISA	–	78 nM
